# Screening results deposited in PubChem BioAssay by several laboratories.
# ANO1 activ – mouse TMEM16A channel activation, primary screen; Q8BHY3; HEK293 TMEM16A/YFP-H148Q/I152L, iodide quench fluorescence; hits give low values; B-score at 10 µM; 0.3% of 340,000 active; AID 623877;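 active = fluorescence-ratio B-score plate-corrected deviation score at least 3 library SD below zero, with starting fluorescence score within 5 deviations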;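 note: channel opened by trigger with iodide after compound preincubation; score built on the fluorescence ratio of max minus min over baseline; more negative score means more quench and so TMEM16A activation or potentiation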
# HTR2A ag – mouse HTR2A agonism via beta-arrestin recruitment; CHO-K1 mHTR2A beta-arrestin complementation, luminescence; percent of 30 µM serotonin response; P35363; 0.66% of 360,000 active; AID 624169; activation, % at 7.6 µM;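 active = activation above a run cutoff, the mean activation of all tested compounds plus 3 SD, cut at about 14% in these data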
# MIN6 prolif – inducers of beta-cell replication in MIN6 cells; MIN6 cells proliferation, ATPlite luminescence, 48 h; cells starved in 0.2% serum; 100% = growth in 10% serum; 0.29% of 330,000 active; proliferation, % at 10 µM;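 active = compounds whose signal lies at least 3.5 SD above the mean of all wells on their plate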
# MC4R antag cAMP – blocks human MC4R cAMP signaling | P32245 | MC4R-expressing cells, MTII-stimulated cAMP, LANCE TR-FRET | inhibition, % at 6.5 µM | 0.48% of 360,000 active | AID 540295;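 active = inhibition above its plate's cutoff, the mean of tested wells on that plate plus 3 SD, cut at about 29% in these data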
#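 Material: human MC4R-expressing U2OS cells. Probe or stimulus: Melanotan II challenge. Dosing: 6.5 µM single dose. Times: 30-min compound, 1-h challenge, 1-h detection, room temperature. Technique: TR-FRET with Eu-cAMP and labeled anti-cAMP, 671 nm. Replication: singlicate.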
# ANO1 block – inhibitors of mouse TMEM16A calcium-activated chloride channel; HEK293 TMEM16A/YFP iodide influx fluorescence, ionomycin; normalized B-score (activity score, 25-100; higher = stronger inhibition) at 10 µM; 1.2% of 310,000 active; AID 588511;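 active = ratio plate-corrected score three or more library SD toward inhibition, starting fluorescence score within five deviations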;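 note: score derived from kinetic fluorescence span divided by baseline fluorescence per well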
# MC4R barr agon – agonists of human melanocortin 4 receptor (MC4R) beta-arrestin | P32245 | U2OS MC4R beta-arrestin complementation, luminescence; percent of melanotan II response, DMSO zero | activation, % at 8.9 µM | 0.98% of 360,000 active | AID 540308;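 active = activation above a per-plate cutoff, the mean activation of sample wells on that plate plus 3 SD, cut at about 8% in these data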
# MC4R barr ag – human MC4R beta-arrestin agonism confirmation; activation, % at 8.9 µM; shares compounds with MC4R barr agon; 31% of 2,400 active; U2OS MC4R beta-arrestin recruitment, luminescence; scaled DMSO 0%, Melanotan II 100%;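 active = mean activation across replicates above the hit cutoff set in the earlier primary screen, cut at about 8% in these data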
# MOR-DOR barr ag – activates mu-delta opioid heterodimer, MC4R agonist counter-screen | shares compounds with MC4R barr agon | U2OS PathHunter beta-arrestin, beta-gal luminescence; percent of deltorphin B response, DMSO zero | activation, % at 9.2 µM | 5.8% of 2,400 active | AID 602194;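 active = mean activation across replicates exceeds the hit threshold derived in the earlier primary screen, cut at about 18% in these data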
# Target sequence (P35372 whole entry, looked up): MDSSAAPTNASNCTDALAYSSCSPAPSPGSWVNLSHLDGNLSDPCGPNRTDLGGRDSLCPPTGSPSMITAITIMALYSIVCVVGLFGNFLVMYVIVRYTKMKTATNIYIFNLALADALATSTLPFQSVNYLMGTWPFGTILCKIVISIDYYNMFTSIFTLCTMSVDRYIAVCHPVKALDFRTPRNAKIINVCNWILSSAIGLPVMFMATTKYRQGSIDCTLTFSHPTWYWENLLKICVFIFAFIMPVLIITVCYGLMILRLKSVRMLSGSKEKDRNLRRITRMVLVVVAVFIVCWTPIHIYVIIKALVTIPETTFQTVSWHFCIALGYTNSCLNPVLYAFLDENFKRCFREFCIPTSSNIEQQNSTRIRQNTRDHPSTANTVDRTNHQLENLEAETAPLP
# Target sequence (P41143 whole entry, looked up): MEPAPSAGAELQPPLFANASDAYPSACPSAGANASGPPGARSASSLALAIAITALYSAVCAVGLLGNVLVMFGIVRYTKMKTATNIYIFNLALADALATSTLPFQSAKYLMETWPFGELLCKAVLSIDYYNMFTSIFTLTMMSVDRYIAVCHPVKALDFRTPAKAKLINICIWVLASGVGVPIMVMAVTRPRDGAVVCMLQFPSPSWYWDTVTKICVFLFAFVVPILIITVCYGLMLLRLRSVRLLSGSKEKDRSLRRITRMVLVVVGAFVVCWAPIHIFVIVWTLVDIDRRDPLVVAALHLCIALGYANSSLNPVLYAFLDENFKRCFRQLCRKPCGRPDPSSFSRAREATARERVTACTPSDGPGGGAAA
# Hits are given with their value; i = inactive; nt = no result given. Compounds with a hit are over-represented: about 3.4% of the library has one in this group of screens.
SMILES,ANO1 activ,HTR2A ag,MIN6 prolif,MC4R antag cAMP,ANO1 block,MC4R barr agon,MC4R barr ag,MOR-DOR barr ag
CC(C)NC(=O)C1(C)CCN1C(=O)c1ccc2c(c1)OCO2 (centres undefined),nt,i,nt,i,nt,i,nt,nt
COc1cccc(NC(=O)CN(C)C(=O)c2cn(-c3ccccc3)nc2-c2cccs2)c1,i,i,i,i,i,i,nt,nt
Nc1c(C(=O)Nc2ccc(S(=O)(=O)N3CCCC3)cc2)sc2nc3ccc(OC(F)(F)F)cc3cc12,i,i,i,i,i,14,12,i
O=C(OCc1ccccc1)/C(=C/c1cccc2ccccc12)NC(=O)c1ccccc1,i,i,i,i,i,14,i,i
N#Cc1ccc(CN2CCN(C(=O)CNC(=O)Cc3ccccc3)CC2)cc1,i,i,i,i,nt,i,nt,nt
C=C(C)c1cccc(C(C)(C)NC(=O)NC2CCN(Cc3ccccc3)CC2)c1,i,i,i,i,i,i,nt,nt
COc1c(F)c(F)c(C(=O)Nc2ccc(N3CCN(Cc4ccccc4)CC3)cc2)c(F)c1F,i,i,i,i,i,11,i,i
COc1cccc(OCC(O)CN2CCN(c3ccc(Cl)cc3)CC2)c1 (centres undefined),i,i,i,i,i,i,nt,nt
COc1ccc(C(CNC(=O)c2oc3c(Cl)cccc3c2C)N2CCCC2)cc1 (centres undefined),i,i,i,i,i,i,nt,nt
COC(=O)c1sc(N2C(=O)C(O)=C(C(=O)c3ccc(C)o3)C2c2ccco2)nc1C (centres undefined),i,i,i,i,i,i,nt,nt
Cc1cc(C)c2sc(N(CCCN(C)C)C(=O)c3ccc(Br)s3)nc2c1,i,i,i,i,i,16,21,i
O=C(NC(c1ccc(Cl)cc1)c1cccnc1)C1CCN(CCOc2ccc(Cl)cc2Cl)CC1 (centres undefined),nt,i,nt,i,nt,18,30,i
CN(C)c1ccc(CC(=O)N2CCCC(c3cc(C(=O)Nc4ccc(C(C)(C)C)cc4)no3)C2)cc1 (centres undefined),nt,i,nt,i,nt,i,nt,nt
CCc1nnc(NC(=O)CSc2nnc(-c3ccccc3OC)n2-c2ccc(C)cc2)s1,i,i,i,i,i,i,nt,nt
COc1ccc(CC(=O)NCC(=O)N/N=C/c2sccc2C)cc1,i,i,i,i,i,i,nt,nt
COc1ccccc1CNC(=O)COc1cc(O)c2c(c1)OC(C)(C)CC2=O,nt,i,nt,i,nt,i,nt,nt
CC(OC(=O)Cn1cnc2c1c(=O)n(C)c(=O)n2C)C(=O)NC1(C#N)CCCCC1 (centres undefined),i,i,i,i,nt,i,nt,nt
CCOc1ccc(C(=O)Nc2ccc(NC(=O)c3ccccc3)c(C)c2)cc1[N+](=O)[O-],i,i,i,i,i,12,i,i
N#Cc1ccc(-c2cccnc2)nc1SCc1ccc(Cl)cc1Cl,i,i,i,i,i,18,i,i
O=C1CCCCC1Nc1ccc(Br)cc1 (centres undefined),i,i,nt,i,nt,i,nt,nt
COc1ccc(C(=O)COC(=O)c2c(-c3ccccc3)noc2C)c(OC)c1,i,i,i,i,i,14,i,i
C=CCN1C(=O)C(Cc2ccc(OC)cc2)S/C1=N\N=C\c1cccs1 (centres undefined),i,i,i,i,i,9.9,9.7,i
CCOc1cc(/C=N\NC(=O)c2ccc(NC(=O)C(C)(C)C)cc2)ccc1OC(=O)c1ccc(C)cc1,i,i,i,i,i,i,nt,nt
O=C1CN(C(=O)c2ccc(Br)o2)C(c2ccccc2)c2cc(Br)ccc2N1 (centres undefined),i,i,i,i,i,i,nt,nt
S=c1[nH]nc(-c2cccs2)n1/N=C/c1cn(-c2ccccc2)nc1-c1cccs1,i,i,i,i,i,10,i,i
SMILES,ANO1 activ,HTR2A ag,MIN6 prolif,MC4R antag cAMP,ANO1 block,MC4R barr agon,MC4R barr ag,MOR-DOR barr ag
Cc1ccc(S(=O)(=O)Nc2ccc(Nc3ccccc3)cc2)cc1,i,i,i,i,i,9.7,i,i
O=C(Nc1cc(S(=O)(=O)N2CCOCC2)ccc1N1CCOCC1)c1cn2ccccc2n1,i,i,i,i,i,i,nt,nt
NC(CCc1ccccc1)c1csc(Nc2nncc3ccccc23)n1 (centres undefined),nt,i,nt,i,nt,16,12,i
COC(=O)C[C@H]1CC[C@@H](NC(=O)Nc2cccc(OC)c2)[C@@H](CO)O1,nt,i,nt,nt,nt,nt,nt,nt
CCn1c(SCC(=O)NCC2CCCO2)nnc1-c1c[nH]c2ccccc12 (centres undefined),i,i,i,i,i,i,nt,nt
COc1ccc(CNc2nc(NCc3ccc(OC)cc3)c3[nH]cnc3n2)cc1,i,i,i,i,i,12,8.8,i
C(=N\Nc1nc2ccccc2s1)/c1cccs1,i,i,i,i,i,i,nt,nt
O=C(CCCn1c(SCC(=O)c2ccc(Cl)cc2)nc2ccccc2c1=O)NCc1ccco1,i,i,i,i,i,19,i,29
Cc1cccc(OCC(=O)Nc2ccc3c4c(cccc24)CC3)c1C,i,i,i,i,i,31,i,i
Cc1ccc(NC(=O)CCN2C(=O)c3cccc4cccc(c34)C2=O)cc1,i,i,i,i,i,19,i,i
CN1C(=O)/C(=C/c2ccc(OCc3ccc(F)cc3)cc2)NC1=S,i,i,i,i,i,20,i,i
CC(=O)c1c(C)[nH]c(C(=O)Nc2ccc(Cl)cc2)c1C,i,i,i,i,i,i,nt,nt
COc1ccc(-c2cnc3c(NC(C)=O)cc(-c4cc(F)ccc4OC)cn23)cc1OC,nt,i,nt,i,nt,19.3,26.8,i
CC(C)C(=O)N1CCC1(C)C(=O)Nc1ccc(-n2cccc2)cc1 (centres undefined),nt,i,nt,i,nt,i,nt,nt
COc1cc(C(=S)N2CCN(c3cccc(Cl)c3)CC2)ccc1O,i,i,i,i,i,i,nt,nt
Cc1cc(OCc2cc(C(=O)NC3CCC3)no2)cc(C)c1Cl,i,i,i,i,i,11,i,i
